Source: ChEMBL document CHEMBL4229483, “Synthesis and evaluation of an orally available "Y"-shaped biaryl peroxisome proliferator-activated receptor δ agonist” (Bioorg Med Chem, 2018)

Key:
[1] = target: T1, Peroxisome proliferator-activated receptor delta (Homo sapiens, UniProt Q03181); assay: Transactivation of human PPARdelta expressed in monkey CV-1 cells coexpressing TK-PPRE-Luc after 24 hrs by luciferase reporter gene assay; format: cell-based
T1 sequence (Q03181 whole entry): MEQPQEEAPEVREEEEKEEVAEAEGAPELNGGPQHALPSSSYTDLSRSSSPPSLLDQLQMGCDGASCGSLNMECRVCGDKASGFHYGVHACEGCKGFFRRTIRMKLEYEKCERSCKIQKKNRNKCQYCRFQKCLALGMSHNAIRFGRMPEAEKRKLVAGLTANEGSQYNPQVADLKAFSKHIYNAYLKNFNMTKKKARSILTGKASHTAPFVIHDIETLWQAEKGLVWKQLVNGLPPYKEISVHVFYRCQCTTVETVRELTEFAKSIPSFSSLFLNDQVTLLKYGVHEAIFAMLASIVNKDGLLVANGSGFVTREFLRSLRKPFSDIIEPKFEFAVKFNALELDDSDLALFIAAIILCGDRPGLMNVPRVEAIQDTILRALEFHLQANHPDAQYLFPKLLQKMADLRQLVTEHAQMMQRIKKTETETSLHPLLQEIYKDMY
Method in brief: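 Agonist activity tested in transiently transfected CV-1 cells by reporter assay. EC50 is the molar concentration giving 50% of the maximal reporter activity.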

[2] = target: T2, Peroxisome proliferator-activated receptor alpha (Homo sapiens, UniProt Q07869); assay: Transactivation of human PPARalpha expressed in monkey CV-1 cells coexpressing TK-PPRE-Luc after 24 hrs by luciferase reporter gene assay; format: cell-based
T2 sequence (Q07869 whole entry): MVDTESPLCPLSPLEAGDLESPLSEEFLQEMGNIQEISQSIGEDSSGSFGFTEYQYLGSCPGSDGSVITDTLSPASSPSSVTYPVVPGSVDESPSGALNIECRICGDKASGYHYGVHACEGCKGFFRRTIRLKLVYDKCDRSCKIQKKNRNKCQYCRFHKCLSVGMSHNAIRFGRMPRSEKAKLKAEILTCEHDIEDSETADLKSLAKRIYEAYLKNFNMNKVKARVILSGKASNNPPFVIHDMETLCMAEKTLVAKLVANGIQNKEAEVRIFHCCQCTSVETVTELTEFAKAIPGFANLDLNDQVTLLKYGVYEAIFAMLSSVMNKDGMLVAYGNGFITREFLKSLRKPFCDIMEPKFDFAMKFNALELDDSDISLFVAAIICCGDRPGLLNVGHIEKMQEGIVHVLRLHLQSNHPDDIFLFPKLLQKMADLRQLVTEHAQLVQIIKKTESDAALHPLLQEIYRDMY

[3] = target: T3, Peroxisome proliferator-activated receptor gamma (Homo sapiens, UniProt P37231); assay: Transactivation of human PPARgamma expressed in monkey CV-1 cells coexpressing TK-PPRE-Luc after 24 hrs by luciferase reporter gene assay; format: cell-based
T3 sequence (P37231 whole entry): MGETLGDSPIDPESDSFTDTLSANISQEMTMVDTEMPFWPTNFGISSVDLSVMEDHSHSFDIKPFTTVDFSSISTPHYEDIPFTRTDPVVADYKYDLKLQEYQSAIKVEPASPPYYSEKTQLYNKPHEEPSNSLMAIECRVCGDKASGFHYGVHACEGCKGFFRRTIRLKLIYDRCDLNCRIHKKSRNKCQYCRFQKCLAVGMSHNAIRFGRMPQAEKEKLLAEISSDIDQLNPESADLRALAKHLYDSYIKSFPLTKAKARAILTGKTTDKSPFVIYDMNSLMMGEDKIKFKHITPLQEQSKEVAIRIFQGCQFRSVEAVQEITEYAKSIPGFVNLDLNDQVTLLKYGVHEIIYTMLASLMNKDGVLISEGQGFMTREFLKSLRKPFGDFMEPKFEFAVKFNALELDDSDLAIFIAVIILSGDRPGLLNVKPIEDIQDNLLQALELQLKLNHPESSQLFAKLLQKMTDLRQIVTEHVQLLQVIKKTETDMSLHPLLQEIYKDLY

CYP1A2 = target: T4, CYP1A2 (Homo sapiens, UniProt P05177); assay: Inhibition of phenacetin O-deethylase activity of CYP1A2 in human liver microsomes at 10 uM preincubated for 5 mins followed by NADPH addition measured after 15 mins by LC-MS/MS analysis; format: ADME; conditions: probe phenacetin (O-deethylation)
T4 sequence (P05177 whole entry): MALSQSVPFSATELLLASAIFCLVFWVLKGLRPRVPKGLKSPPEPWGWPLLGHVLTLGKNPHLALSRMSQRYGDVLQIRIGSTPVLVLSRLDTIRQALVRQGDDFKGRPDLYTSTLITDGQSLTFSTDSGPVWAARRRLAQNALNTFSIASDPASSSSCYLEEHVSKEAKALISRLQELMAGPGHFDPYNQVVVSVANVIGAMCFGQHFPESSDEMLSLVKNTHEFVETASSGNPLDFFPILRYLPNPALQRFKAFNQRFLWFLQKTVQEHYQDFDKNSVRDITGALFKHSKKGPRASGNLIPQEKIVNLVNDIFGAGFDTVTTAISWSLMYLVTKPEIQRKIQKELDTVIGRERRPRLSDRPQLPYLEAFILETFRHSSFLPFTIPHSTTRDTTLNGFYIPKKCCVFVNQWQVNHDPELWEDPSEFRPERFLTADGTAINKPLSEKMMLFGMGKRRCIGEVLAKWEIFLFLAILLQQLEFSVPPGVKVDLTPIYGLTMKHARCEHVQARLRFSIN
Method in brief: (§1)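 Compound incubated with liver microsomes and isotype-specific CYP substrates for 15 min. Activity expressed as percent inhibition relative to incubation without compound. Values are means of duplicates.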

CYP2C9 = CYP2C9 (Homo sapiens, UniProt P11712); assay: Inhibition of tolbutamide 4-hydroxylase activity of CYP2C9 in human liver microsomes at 10 uM preincubated for 5 mins followed by NADPH addition measured after 15 mins by LC-MS/MS analysis; format: ADME; conditions: probe tolbutamide (4-hydroxylation); method in brief: as §1
CYP2C19 = CYP2C19 (Homo sapiens, UniProt P33261); assay: Inhibition of S-mephenytoin 4-hydroxylase activity of CYP2C19 in human liver microsomes at 10 uM preincubated for 5 mins followed by NADPH addition measured after 15 mins by LC-MS/MS analysis; format: ADME; conditions: probe S-mephenytoin (4-hydroxylation); method in brief: as §1
CYP2D6 = CYP2D6 (Homo sapiens, UniProt P10635); assay: Inhibition of dextromethorphan O-demethylase activity of CYP2D6 in human liver microsomes at 10 uM preincubated for 5 mins followed by NADPH addition measured after 15 mins by LC-MS/MS analysis; format: ADME; conditions: probe dextromethorphan (O-demethylation); method in brief: as §1
CYP3A4 = CYP3A4 (Homo sapiens, UniProt P08684); assay: Inhibition of midazolam 1'-hydroxylase activity of CYP3A4 in human liver microsomes at 10 uM preincubated for 5 mins followed by NADPH addition measured after 15 mins by LC-MS/MS analysis; format: ADME; conditions: probe midazolam (1'-hydroxylation); method in brief: as §1
[4] = Metabolic stability in human liver microsomes assessed as parent compound remaining at 1 uM after 30 mins in presence of NADPH by LC-MS/MS analysis; format: ADME, microsome; conditions: read-out: Stability
Method in brief: (§2)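 Compound incubated with liver microsomes for 30 min. Percentage of parent remaining quantified by LC-MS/MS. Means of duplicate determinations.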

[5] = Metabolic stability in dog liver microsomes assessed as parent compound remaining at 1 uM after 30 mins in presence of NADPH by LC-MS/MS analysis; format: ADME, Canis lupus familiaris, microsome; conditions: read-out: Stability; method in brief: as §2
[6] = Metabolic stability in rat liver microsomes assessed as parent compound remaining at 1 uM after 30 mins in presence of NADPH by LC-MS/MS analysis; format: ADME, microsome; conditions: read-out: Stability; method in brief: as §2
[7] = Metabolic stability in mouse liver microsomes assessed as parent compound remaining at 1 uM after 30 mins in presence of NADPH by LC-MS/MS analysis; format: ADME, microsome; conditions: read-out: Stability; method in brief: as §2
[8] = Permeability of the compound at 10 uM at pH 7.4 after 5 hrs by PAMPA; format: ADME; conditions: read-out: permeability
Method in brief: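 PAMPA. Effective permeability calculated after 5 h. Values are the mean of four determinations.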

[9] = target: Voltage-gated inwardly rectifying potassium channel KCNH2 (Homo sapiens, UniProt Q12809); assay: Inhibition of human ERG after 4 hrs by fluorescence polarization assay
Method in brief: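 hERG channel binding measured by a fluorescence polarization (Predictor) assay. IC50 obtained by four-parameter non-linear regression.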

[10] = Total AUC in Sprague-Dawley rat at 1 mg/kg, iv by LC-MS/MS analysis; format: ADME, organism-based; parameters: dose 1 mg/kg, route intravenous, time AUCmax; conditions: in vivo
Method in brief: (§3)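 Rats (n = 4) given 1 mg/kg iv. Vehicle: ethanol 10%, DMSO 10%, Cremophor EL 10%, water 50%, PEG400 30%. Parameters calculated from composite mean plasma concentration–time data, reported as mean ± SD.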

[11] = Clearance in Sprague-Dawley rat at 1 mg/kg, iv by LC-MS/MS analysis; format: ADME, organism-based; conditions: in vivo; method in brief: as §3
[12] = Volume of distribution at steady state in Sprague-Dawley rat at 1 mg/kg, iv by LC-MS/MS analysis; format: ADME, organism-based; conditions: in vivo, read-out: Vdss; method in brief: as §3
[13] = Half life in Sprague-Dawley rat at 1 mg/kg, iv by LC-MS/MS analysis; format: ADME, organism-based; conditions: in vivo; method in brief: as §3
[14] = Cmax in Sprague-Dawley rat at 10 mg/kg, po by LC-MS/MS analysis; format: ADME, organism-based; parameters: dose 10 mg/kg, route oral; conditions: in vivo
Method in brief: (§4)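 Formulation: ethanol 10%, DMSO 10%, Cremophor EL 10%, […], PEG400 30%. PK parameters taken from composite mean plasma concentration–time profiles, given as mean ± SD.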

[15] = Tmax in Sprague-Dawley rat at 10 mg/kg, po by LC-MS/MS analysis; format: ADME, organism-based; conditions: in vivo; method in brief: as §4
[16] = Total AUC in Sprague-Dawley rat at 10 mg/kg, po by LC-MS/MS analysis; format: ADME, organism-based; parameters: dose 10 mg/kg, route oral, time AUCmax; conditions: in vivo; method in brief: as §4
[17] = Oral bioavailability in Sprague-Dawley rat at 10 mg/kg by LC-MS/MS analysis; format: ADME, organism-based; conditions: in vivo; method in brief: as §4

Sequence of CYP2D6 (P10635 whole entry): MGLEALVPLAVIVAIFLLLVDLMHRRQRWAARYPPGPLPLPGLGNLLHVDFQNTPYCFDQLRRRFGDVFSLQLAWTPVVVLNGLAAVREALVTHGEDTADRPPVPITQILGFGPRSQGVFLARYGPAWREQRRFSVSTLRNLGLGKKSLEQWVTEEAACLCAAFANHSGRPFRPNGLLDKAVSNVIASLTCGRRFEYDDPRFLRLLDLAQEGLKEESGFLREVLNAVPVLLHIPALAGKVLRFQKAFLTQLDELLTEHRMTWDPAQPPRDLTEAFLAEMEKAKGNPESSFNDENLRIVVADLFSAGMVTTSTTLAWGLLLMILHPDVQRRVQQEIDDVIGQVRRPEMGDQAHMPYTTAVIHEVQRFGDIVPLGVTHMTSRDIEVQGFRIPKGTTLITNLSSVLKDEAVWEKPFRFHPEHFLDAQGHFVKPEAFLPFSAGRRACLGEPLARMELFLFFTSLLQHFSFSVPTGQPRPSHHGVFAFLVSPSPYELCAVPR
Sequence of CYP2C9 (P11712 whole entry): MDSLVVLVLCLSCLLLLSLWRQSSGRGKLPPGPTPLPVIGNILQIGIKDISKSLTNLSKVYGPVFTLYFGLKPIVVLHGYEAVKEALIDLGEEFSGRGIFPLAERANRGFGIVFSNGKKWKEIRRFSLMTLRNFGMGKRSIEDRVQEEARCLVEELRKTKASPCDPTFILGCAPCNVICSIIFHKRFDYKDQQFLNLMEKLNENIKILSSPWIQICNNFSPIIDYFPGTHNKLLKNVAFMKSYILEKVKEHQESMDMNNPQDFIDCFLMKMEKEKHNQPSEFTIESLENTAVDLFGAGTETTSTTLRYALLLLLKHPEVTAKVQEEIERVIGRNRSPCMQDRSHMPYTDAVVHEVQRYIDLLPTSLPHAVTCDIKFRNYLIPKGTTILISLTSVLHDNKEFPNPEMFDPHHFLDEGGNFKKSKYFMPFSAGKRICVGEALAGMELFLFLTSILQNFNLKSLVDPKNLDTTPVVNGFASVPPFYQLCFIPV
Sequence of CYP3A4 (P08684 whole entry): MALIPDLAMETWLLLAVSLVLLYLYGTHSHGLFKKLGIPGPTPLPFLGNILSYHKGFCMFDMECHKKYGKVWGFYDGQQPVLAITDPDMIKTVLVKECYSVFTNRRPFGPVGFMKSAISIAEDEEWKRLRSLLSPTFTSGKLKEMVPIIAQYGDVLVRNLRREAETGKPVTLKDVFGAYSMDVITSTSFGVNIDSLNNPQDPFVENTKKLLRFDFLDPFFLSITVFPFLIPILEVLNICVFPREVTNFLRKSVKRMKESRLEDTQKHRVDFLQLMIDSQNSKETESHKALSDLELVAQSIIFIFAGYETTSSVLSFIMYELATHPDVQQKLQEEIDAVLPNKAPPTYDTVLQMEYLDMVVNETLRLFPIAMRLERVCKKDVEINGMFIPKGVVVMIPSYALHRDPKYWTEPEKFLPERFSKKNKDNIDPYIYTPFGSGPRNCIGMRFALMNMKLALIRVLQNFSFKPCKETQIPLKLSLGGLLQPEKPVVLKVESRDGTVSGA
Sequence of CYP2C19 (P33261 whole entry): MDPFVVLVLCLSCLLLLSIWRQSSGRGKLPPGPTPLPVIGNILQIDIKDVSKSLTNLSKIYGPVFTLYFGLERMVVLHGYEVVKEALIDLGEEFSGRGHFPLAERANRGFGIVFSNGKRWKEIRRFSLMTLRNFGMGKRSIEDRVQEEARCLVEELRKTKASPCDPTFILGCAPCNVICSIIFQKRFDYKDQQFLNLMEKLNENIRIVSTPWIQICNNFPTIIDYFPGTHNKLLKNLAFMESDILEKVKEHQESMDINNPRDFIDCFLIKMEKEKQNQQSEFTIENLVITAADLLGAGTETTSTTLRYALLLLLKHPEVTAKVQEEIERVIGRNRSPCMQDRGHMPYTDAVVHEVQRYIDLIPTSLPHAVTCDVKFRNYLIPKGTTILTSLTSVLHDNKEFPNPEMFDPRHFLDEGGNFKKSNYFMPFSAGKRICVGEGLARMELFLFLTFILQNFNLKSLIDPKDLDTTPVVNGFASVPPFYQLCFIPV
Sequence of Voltage-gated inwardly rectifying potassium channel KCNH2 (Q12809 whole entry): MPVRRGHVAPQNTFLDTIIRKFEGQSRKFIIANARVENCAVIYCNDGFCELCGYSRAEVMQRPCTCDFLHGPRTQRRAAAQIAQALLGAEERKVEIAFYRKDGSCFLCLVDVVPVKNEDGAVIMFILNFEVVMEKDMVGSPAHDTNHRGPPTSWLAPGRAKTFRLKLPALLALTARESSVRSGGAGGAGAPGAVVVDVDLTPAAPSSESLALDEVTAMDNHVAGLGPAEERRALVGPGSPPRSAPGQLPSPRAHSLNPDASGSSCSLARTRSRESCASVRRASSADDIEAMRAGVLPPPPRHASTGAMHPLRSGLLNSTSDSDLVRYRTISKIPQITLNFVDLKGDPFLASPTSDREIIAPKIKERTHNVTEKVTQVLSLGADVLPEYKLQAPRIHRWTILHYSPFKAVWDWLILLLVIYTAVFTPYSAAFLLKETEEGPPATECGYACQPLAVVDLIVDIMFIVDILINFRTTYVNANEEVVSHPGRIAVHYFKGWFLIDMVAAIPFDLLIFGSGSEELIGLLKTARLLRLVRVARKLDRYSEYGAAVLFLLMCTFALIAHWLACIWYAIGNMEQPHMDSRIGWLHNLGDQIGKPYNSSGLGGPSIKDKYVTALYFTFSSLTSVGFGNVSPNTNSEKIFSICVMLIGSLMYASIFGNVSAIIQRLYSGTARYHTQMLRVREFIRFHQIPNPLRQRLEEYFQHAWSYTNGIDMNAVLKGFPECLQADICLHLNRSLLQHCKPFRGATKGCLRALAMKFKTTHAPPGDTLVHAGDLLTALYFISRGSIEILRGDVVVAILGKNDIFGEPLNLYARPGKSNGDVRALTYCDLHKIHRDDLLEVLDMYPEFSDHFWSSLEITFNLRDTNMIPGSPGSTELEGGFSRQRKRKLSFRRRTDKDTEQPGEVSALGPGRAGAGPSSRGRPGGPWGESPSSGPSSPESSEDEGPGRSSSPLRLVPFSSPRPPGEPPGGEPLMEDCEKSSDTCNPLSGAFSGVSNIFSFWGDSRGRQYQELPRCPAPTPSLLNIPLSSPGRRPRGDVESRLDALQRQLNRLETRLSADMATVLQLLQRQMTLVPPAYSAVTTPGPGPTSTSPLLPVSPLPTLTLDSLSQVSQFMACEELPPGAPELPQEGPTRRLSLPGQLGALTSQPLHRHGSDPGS

EC50 [1] [µM]	EC50 [2] [µM]	EC50 [3] [µM]	Structure (SMILES)	also measured
0.004	> 10	> 10	Cc1cc(SC(Cc2cc(F)ccc2F)c2ccc(-c3ccc(F)cc3)cc2)ccc1OCC(=O)O (stereo not given)	
0.038	> 10	> 10	Cc1cc(SC(Cc2cc(C(F)(F)F)ccc2F)c2ccc(-c3ccc(F)cc3)cc2)ccc1OCC(=O)O (stereo not given)	
0.0095	> 10	> 10	Cc1cc(SC(Cc2cc(Cl)ccc2Cl)c2ccc(-c3cc(F)c(F)c(F)c3)cc2)ccc1OCC(=O)O (stereo not given)	
0.065	> 10	> 10	Cc1cc(SC(Cc2cc(F)c(F)c(F)c2)c2ccc(-c3ccc(F)cc3)cc2)ccc1OCC(=O)O (stereo not given)	
0.0058	> 10	> 10	Cc1cc(SC(Cc2cc(C(F)(F)F)ccc2F)c2ccc(-c3cccc(C(F)(F)F)c3)cc2)ccc1OCC(=O)O (stereo not given)	
0.007	> 10	> 10	Cc1cc(SC(Cc2ccccc2)c2ccc(-c3ccc(F)cc3)cc2)ccc1OCC(=O)O (stereo not given)	
	> 10	> 10	Cc1cc(SC(Cc2ccccc2)c2ccc(-c3ccc(C(F)(F)F)cc3)nc2)ccc1OCC(=O)O (stereo not given)	
0.0069	> 10	> 10	Cc1cc(SC(Cc2cc(Cl)ccc2F)c2ccc(-c3cc(F)c(F)c(F)c3)cc2)ccc1OCC(=O)O (stereo not given)	
0.025	> 10	> 10	Cc1cc(SC(Cc2cc(Cl)ccc2F)c2ccc(-c3ccc(F)cc3)cc2)ccc1OCC(=O)O (stereo not given)	
	> 10	> 10	Cc1cc(SC(Cc2ccccc2)c2ccc(-c3ccc(C(F)(F)F)cc3)cc2)ccc1OCC(=O)O (stereo not given)	inhibition at 0.25 h, 10 µM (CYP1A2): 1.5%; inhibition at 0.25 h, 10 µM (CYP2C9): 35.5%; inhibition at 0.25 h, 10 µM (CYP2C19): 4.3%; inhibition at 0.25 h, 10 µM (CYP2D6): 0%; inhibition at 0.25 h, 10 µM (CYP3A4): 7.3%; remaining at 0.5 h, 1 µM [4]: 99.8%; remaining at 0.5 h, 1 µM [5]: > 100%; remaining at 0.5 h, 1 µM [6]: > 100%; remaining at 0.5 h, 1 µM [7]: > 100%; Papp at 5 h, 10 µM [8]: 9.54 ×10⁻⁶ cm/s; IC50 [9]: > 10 µM; AUC [10]: 3830 ng·h/mL; clearance [11]: 4 mL/min/kg; Vd [12]: 1 L/kg; half-life [13]: 3.6 h; Cmax [14]: 2320 ng/mL; Tmax [15]: 4.5 h; AUC [16]: 12500 ng·h/mL; bioavailability [17]: 32.6%
0.012	> 10	> 10	Cc1cc(SC(Cc2cc(F)c(F)c(F)c2)c2ccc(-c3cccc(C(F)(F)F)c3)cc2)ccc1OCC(=O)O (stereo not given)	
